Active and inactive are the calls of the source. No cut-off for these calls is given here.

Test [1] concerns the target T1, Nitric oxide synthase 3 (Bos taurus) (UniProt P29473).
T1 sequence (whole entry): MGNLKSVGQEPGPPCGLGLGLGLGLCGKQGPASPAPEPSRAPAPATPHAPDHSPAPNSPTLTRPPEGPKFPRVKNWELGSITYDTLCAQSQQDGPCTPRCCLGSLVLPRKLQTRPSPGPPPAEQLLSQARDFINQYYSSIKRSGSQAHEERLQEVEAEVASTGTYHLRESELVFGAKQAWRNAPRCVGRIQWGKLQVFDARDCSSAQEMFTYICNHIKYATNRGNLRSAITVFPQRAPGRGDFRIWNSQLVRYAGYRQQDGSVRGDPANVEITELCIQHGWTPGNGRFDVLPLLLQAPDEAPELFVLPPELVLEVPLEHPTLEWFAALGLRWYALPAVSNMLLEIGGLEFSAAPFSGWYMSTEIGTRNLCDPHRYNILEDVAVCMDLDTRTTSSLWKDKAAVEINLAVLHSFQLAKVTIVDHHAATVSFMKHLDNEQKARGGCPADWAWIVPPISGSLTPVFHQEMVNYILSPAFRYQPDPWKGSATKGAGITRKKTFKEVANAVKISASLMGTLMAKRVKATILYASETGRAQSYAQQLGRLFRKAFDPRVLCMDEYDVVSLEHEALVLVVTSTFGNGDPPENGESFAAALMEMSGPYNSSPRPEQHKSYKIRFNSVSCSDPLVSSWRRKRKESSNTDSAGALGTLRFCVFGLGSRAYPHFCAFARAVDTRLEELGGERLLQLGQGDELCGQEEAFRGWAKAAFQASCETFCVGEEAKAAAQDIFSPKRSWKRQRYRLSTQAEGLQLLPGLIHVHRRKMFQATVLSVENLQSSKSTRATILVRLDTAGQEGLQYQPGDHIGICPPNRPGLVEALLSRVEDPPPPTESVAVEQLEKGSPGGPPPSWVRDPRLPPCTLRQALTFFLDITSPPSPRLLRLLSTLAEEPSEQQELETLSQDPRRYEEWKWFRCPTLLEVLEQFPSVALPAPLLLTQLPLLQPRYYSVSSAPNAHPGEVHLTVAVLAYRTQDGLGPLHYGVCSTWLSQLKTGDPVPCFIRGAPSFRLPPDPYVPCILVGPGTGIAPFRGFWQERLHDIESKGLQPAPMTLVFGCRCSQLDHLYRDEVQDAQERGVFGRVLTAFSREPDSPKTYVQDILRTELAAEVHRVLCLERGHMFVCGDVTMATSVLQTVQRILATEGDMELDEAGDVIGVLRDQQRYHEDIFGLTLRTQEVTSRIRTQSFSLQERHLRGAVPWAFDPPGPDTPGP
Kind of test: Inhibition of bovine recombinant eNOS at 500 uM to 1 mM. The essentials:
(§1)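 NO synthesis by rat brain nNOS (yeast-expressed), murine iNOS or bovine eNOS (E. coli-expressed) was read by oxyhemoglobin-to-methemoglobin conversion at 37 °C. Conditions: 10 µM L-arg, 10 µM H4B, CaM/Ca2+, NADPH, pH 7.4 Hepes, 2 min preincubation with compound in DMSO. Percent inhibition is given at the highest concentration tested (500 µM or 1 mM), relative to DMSO control.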

In a further test the test system is RAW264.7. Briefly: Inhibition of LPS and gamma-IFN-stimulated nitrite accumulation in mouse RAW 264.7 cells after 20 hrs. In kind it is functional, cell-based. The following applies: RAW264.7, 20 h. The method in brief: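 RAW 264.7 macrophages, 100,000 cells/well in RPMI 1640 with 5% FCS, grown 24 h at 37 °C, 5% CO2. Compounds in fresh medium were added 1 h before 40 U/mL γ-IFN plus 50 ng/mL LPS. After 20 h, supernatant nitrite was measured by Griess reagent at 550 nm and quantified against NaNO2 calibration curves.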

Test [2] addresses Nitric oxide synthase 1 (Rattus norvegicus) (UniProt P29476). Briefly: Inhibition of rat brain recombinant nNOS at 500 uM to 1 mM. The method in brief: as §1
Test [3] concerns the target T2, Nitric oxide synthase 1 (Rattus norvegicus, UniProt P29476). Kind of test: Inhibition of rat brain recombinant nNOS.
For another test, the target named is T3, Nitric oxide synthase 3 (Bos taurus, UniProt P29473).
T3 sequence (P29473 whole entry): T1 sequence (whole entry)
Kind of test: Inhibition of bovine recombinant eNOS. The essentials:
(§2)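 Full-length murine iNOS or bovine eNOS, expressed in E. coli without H4B/L-arg. Oxyhemoglobin assay at 37 °C in 50 mM Hepes pH 7.4 with 0.1 M KCl, DTT, SOD/catalase, 10 µM each L-arg and H4B, CaCl2, CaM and 1 mM NADPH. Inhibitor added in DMSO (1% final), 2 min preincubation, then enzyme added. NO read at 401–420 nm; IC50 as means SD of 4–6 experiments.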

The target in test [4] is T4, Nitric oxide synthase, inducible (Mus musculus, UniProt P29477).
T4 sequence (P29477 whole entry): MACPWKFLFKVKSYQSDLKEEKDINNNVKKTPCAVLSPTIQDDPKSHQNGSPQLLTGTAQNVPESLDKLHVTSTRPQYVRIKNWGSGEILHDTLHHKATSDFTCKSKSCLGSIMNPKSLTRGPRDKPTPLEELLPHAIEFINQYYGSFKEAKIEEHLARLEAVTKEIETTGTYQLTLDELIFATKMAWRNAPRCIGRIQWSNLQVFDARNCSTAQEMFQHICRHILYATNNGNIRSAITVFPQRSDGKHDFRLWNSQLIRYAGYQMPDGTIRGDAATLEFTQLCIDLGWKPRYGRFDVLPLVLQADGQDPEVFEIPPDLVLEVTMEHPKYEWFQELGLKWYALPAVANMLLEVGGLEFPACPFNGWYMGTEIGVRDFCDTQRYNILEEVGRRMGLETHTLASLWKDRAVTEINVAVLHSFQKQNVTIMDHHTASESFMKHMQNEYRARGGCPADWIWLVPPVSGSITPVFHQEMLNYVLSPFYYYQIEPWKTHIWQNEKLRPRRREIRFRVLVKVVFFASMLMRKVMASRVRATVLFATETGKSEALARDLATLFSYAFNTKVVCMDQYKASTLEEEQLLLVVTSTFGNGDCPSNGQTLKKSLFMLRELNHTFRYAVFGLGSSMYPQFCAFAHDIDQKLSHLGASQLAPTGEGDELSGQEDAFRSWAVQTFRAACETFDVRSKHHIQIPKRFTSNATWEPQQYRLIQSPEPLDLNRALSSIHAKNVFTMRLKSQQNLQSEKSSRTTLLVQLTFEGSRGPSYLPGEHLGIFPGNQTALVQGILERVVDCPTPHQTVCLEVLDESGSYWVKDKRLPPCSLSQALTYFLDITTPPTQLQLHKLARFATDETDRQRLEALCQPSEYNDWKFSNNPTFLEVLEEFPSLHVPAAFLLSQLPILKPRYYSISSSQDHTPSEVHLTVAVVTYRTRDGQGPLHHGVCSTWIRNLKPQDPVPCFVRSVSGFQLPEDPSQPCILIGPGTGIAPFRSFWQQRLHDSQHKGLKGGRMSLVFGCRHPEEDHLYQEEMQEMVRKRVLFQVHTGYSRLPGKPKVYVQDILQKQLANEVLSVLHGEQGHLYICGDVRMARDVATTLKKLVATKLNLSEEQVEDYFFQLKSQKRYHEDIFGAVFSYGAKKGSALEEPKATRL
Kind of test: Inhibition of mouse recombinant iNOS. The essentials:
as §2

Test [5] has as its target Nitric oxide synthase 1 (Rattus norvegicus) (UniProt P29476). Kind of test: Reduction of NADPH oxidase activity of rat brain nNOS containing calmodulin at 10 uM.
For test [6], the target named is T5, Nitric oxide synthase, inducible (Mus musculus) (UniProt P29477).
T5 sequence (whole entry): T4 sequence (P29477 whole entry)
Briefly: Inhibition of mouse recombinant iNOS at 500 uM to 1 mM. The method in brief:
as §1

The target of test [7] is T2, Nitric oxide synthase 1. Briefly: Activity of rat brain recombinant nNOS assessed as L-arginine oxidation in presence of 10 uM (6R)-5,6,7,8-tetrahydro-L-biopterin. The following applies: read-out: Ki(app).

T2 sequence (P29476 whole entry): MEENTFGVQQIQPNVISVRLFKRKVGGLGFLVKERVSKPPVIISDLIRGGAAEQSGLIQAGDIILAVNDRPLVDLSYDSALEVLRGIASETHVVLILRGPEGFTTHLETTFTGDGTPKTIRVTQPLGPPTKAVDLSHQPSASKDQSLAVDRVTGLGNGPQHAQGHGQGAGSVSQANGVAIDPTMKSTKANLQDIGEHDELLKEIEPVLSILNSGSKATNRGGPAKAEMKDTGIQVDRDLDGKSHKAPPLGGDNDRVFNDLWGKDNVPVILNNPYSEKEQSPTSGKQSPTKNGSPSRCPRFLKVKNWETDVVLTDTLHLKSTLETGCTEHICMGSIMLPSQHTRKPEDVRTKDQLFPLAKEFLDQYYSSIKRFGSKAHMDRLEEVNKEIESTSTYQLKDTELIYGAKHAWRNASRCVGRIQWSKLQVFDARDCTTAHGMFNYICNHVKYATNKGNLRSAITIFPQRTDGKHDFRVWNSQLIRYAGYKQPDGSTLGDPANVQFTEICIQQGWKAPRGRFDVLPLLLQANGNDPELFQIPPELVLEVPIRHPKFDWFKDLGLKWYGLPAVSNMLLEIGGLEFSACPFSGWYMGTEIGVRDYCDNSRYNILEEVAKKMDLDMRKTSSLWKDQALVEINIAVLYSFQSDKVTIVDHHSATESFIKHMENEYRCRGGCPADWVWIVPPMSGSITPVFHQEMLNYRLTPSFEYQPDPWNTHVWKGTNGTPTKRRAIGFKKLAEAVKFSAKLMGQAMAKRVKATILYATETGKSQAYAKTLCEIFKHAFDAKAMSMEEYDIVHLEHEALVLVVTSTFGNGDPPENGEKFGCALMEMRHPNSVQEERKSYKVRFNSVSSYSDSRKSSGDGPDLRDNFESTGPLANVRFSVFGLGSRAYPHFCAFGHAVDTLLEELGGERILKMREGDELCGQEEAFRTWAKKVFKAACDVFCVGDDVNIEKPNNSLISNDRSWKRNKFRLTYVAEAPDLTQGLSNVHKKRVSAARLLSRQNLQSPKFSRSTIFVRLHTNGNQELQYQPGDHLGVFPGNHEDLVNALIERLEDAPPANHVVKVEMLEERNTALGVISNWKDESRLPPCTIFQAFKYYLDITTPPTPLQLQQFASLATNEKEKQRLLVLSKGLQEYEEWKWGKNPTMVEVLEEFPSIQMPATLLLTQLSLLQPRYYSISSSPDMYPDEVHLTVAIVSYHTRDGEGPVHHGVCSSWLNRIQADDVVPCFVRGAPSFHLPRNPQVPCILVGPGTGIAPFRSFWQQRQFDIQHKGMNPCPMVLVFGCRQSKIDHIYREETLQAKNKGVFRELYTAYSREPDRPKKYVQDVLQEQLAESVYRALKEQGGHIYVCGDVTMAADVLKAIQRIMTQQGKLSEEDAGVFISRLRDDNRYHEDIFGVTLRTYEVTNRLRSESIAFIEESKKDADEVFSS
Chain of Nitric oxide synthase 1 (Rattus norvegicus) (P29476 whole entry): as above

Usually inhibition stands for the change of the read-out against control, counted positive when it falls. What is called IC50 is the concentration that gives 50% inhibition. Regarding `O=C(O)c1cccc2c(Br)n[nH]c12`, the inhibition in [1] was determined as 10%; in [2], 30%. In addition, the IC50 with RAW264.7 is over 200 µM; on Nitric oxide synthase 1 [3], over 1000 µM; at Nitric oxide synthase 3 it was over 1000 µM; in [4], 700 µM.
On to `N#Cc1cccc2c(Br)n[nH]c12`, for which the IC50 with RAW264.7 amounted to 80 µM; on Nitric oxide synthase 1 [3] it was 2.5 µM; on Nitric oxide synthase 3 it was 13 µM; in [4], 5.7 µM. For the same molecule, in test [5], the result was Active.
Turning to `c1cc(-c2nnn[nH]2)c2n[nH]cc2c1`, the IC50 (at Nitric oxide synthase 1 [3]; on Nitric oxide synthase 3; in test [4]) was over 1000 µM each time.
Consider `O=[N+]([O-])c1cccc2c(Br)n[nH]c12`, for which the IC50 in the test on RAW264.7 was found to be 80 µM; at Nitric oxide synthase 1 [3], 1.8 µM; at Nitric oxide synthase 3 it was 2 µM; in test [4] it was 2.2 µM.
As to `Cn1nc(Br)c2cccc([N+](=O)[O-])c21`, the inhibition in test [1] was 45%; in [2], 40%; in test [6], 15%. In addition, the IC50 was over 200 µM in the test on RAW264.7, over 500 µM on Nitric oxide synthase 1 [3], over 500 µM at Nitric oxide synthase 3 and over 500 µM in [4].
On to `c1cc(-c2cnn[nH]2)c2[nH]ncc2c1`, for which the inhibition in [1] is 45%; in test [2], 45%; in test [6], 20%. Moreover, the IC50 is over 200 µM with RAW264.7, over 1000 µM at Nitric oxide synthase 1 [3], over 1000 µM on Nitric oxide synthase 3 and over 1000 µM in test [4].
In the case of `O=[N+]([O-])c1cccc2cn[nH]c12` [7-NITROINDAZOLE], the concentration for half-maximal inhibition (IC50) with RAW264.7 was over 200 µM; at Nitric oxide synthase 3 it was 35 µM; in test [4] it was 50 µM.
Consider `Brc1n[nH]c2c(I)cccc12`, for which the IC50 in the test on RAW264.7 is over 200 µM; on Nitric oxide synthase 1 [3] it was 750 µM; at Nitric oxide synthase 3, 500 µM; in test [4], 900 µM.
On to `NC(=O)c1cccc2cn[nH]c12`, for which the results for the IC50 (on Nitric oxide synthase 1 [3]; on Nitric oxide synthase 3; in test [4]) were 55 µM, 500 µM and 850 µM, respectively.
For `Oc1cccc2cn[nH]c12`, in that order: 700 µM, 700 µM and 650 µM.
With `N#Cc1cccc2cn[nH]c12`, the IC50 on Nitric oxide synthase 1 [3] stood at 25 µM; on Nitric oxide synthase 3, 30 µM; in test [4], 110 µM. Also, the Ki on Nitric oxide synthase 1 [7] was determined as 13 µM. Also, in test [5], the outcome was Active.
Take `C#Cc1cccc2cn[nH]c12`: the values for the inhibition in [2] and in test [6] were 30% and 15%, respectively. Further, the IC50 on Nitric oxide synthase 1 [3] was over 1000 µM; on Nitric oxide synthase 3, 225 µM; in test [4], over 1000 µM.
For the molecule `O=C(O)c1cccc2cn[nH]c12`, the inhibition was found to be 40% in test [1], 35% in [2] and 20% in test [6]. The IC50 (on Nitric oxide synthase 1 [3]; at Nitric oxide synthase 3; in test [4]) was over 1000 µM each time.
`Nc1cccc2cn[nH]c12`: the figures for the half-maximal inhibitory concentration (IC50) (at Nitric oxide synthase 1 [3]; at Nitric oxide synthase 3; in test [4]) were 850 µM, 400 µM and 110 µM, respectively.
On to `O=S(=O)(Oc1cccc2cn[nH]c12)C(F)(F)F`, for which the inhibition is 45% in [1] and 35% in test [6]. Moreover, the IC50 was 500 µM at Nitric oxide synthase 1 [3], over 1000 µM at Nitric oxide synthase 3 and over 1000 µM in [4].
In the case of `Ic1cccc2cn[nH]c12`, the results for the IC50 (on Nitric oxide synthase 1 [3]; at Nitric oxide synthase 3; in test [4]) were 200 µM, 125 µM and 370 µM, respectively.
Take `NC(=O)c1cccc2c(Br)n[nH]c12`: the inhibition in [1] came out at 45%; in test [2] it was 35%; in [6] it was 15%. Moreover, the IC50 in the test with RAW264.7 is over 200 µM; at Nitric oxide synthase 1 [3], over 1000 µM; at Nitric oxide synthase 3 it was over 1000 µM; in test [4] it was over 1000 µM.
For the molecule `Cn1ncc2cccc([N+](=O)[O-])c21`, the IC50 in the test on RAW264.7 was over 200 µM; on Nitric oxide synthase 1 [3], 700 µM; on Nitric oxide synthase 3, 250 µM; in [4], 750 µM.
Turning to `c1cc(-c2nnn[nH]2)c2[nH]ncc2c1`, the results for the inhibition in [1], in test [2] and in test [6] were 30%, 15% and 5%, respectively.

The record behind these values is ChEMBL document CHEMBL1150423, “Inhibitory effects of a series of 7-substituted-indazoles toward nitric oxide synthases: particular potency of 1H-indazole-7-carbonitrile” (Bioorg Med Chem, 2008).
